The nature of assay [1]: Stoichiometric study of Fe^3+–5i complex. The following applies: Fe^3+ 0–100 μM, 5i 100 μM; at 239 nm and 327 nm as printed. It is filed as physicochemical. The method in brief:
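UV titration at 37 °C: 100 μM test compound in a cuvette receives 20 μL aliquots of 1 mM FeCl3, raising Fe3+ in 10 μM steps to a final 10–100 μM. Spectra are recorded after each addition. A Job's plot is built from band absorbances, and the mole fraction is obtained by extrapolation.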

Assay [2] is described as follows: Antioxidant assay, ORAC-FL method. The following applies: compound and Trolox at 8 μM, 37 °C, three independent experiments. An outline of the steps:
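ORAC-FL in 75 mM phosphate buffer, 200 μL total: test compound, Trolox (both 8 μM) or buffer blank with 150 nM fluorescein solution, kept dark at 37 °C for 30 min. Then 12 mM AAPH solution is added and fluorescence (ex 485/em 535 nm) read every 1 min for 15 min. Net AUC vs blank is expressed as Trolox equivalents (Trolox = 1). Triplicates; three independent experiments, mean ± SEM.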

Assay [3] in a line: Affinity study of 5i towards Fe^3+ in metal pool. Format: physicochemical. The following applies: Zn^2+, Cu^2+, Ca^2+, Mg^2+, Na^+ and K^+ and 5i, 100 μM each.
Assay [4] is described as follows: Metal chelation study, selectivity towards essential metals. It is filed as physicochemical. The following applies: UV spectra. The method in brief: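 KCl, NaCl, CaSO4 or […] solutions are mixed with test compound at 100 μM each ligand and metal, incubated at 37 °C for 30 min, and scanned by UV from 200 to 600 nm, with compound-alone spectra taken in water. For the affinity check, Fe3+, Zn2+, Cu2+, Ca2+, Mg2+, Na+ and K+ are mixed at equal concentrations with test compound at 100 μM.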

The target of assay [5] is AChE from electric eel (EeAChE) (Electrophorus electricus, UniProt O42275). The experiment in a line: In vitro AChE inhibition, modified Ellman's method. It is filed as biochemical. The following applies: for IC50: EeAChE IC50 ± SEM, mean of three independent experiments; for inhibition at 156 µM / inhibition at 312 µM / inhibition at 625 µM / inhibition at 1250 µM / inhibition at 2500 µM / inhibition at 5000 µM / inhibition at 10000 µM: read-out: % of AChE inhibition. On the technique in general: In Ellman's method for cholinesterases, released thiocholine reacts with DTNB.
Chain of AChE from electric eel (EeAChE) (O42275 24-633): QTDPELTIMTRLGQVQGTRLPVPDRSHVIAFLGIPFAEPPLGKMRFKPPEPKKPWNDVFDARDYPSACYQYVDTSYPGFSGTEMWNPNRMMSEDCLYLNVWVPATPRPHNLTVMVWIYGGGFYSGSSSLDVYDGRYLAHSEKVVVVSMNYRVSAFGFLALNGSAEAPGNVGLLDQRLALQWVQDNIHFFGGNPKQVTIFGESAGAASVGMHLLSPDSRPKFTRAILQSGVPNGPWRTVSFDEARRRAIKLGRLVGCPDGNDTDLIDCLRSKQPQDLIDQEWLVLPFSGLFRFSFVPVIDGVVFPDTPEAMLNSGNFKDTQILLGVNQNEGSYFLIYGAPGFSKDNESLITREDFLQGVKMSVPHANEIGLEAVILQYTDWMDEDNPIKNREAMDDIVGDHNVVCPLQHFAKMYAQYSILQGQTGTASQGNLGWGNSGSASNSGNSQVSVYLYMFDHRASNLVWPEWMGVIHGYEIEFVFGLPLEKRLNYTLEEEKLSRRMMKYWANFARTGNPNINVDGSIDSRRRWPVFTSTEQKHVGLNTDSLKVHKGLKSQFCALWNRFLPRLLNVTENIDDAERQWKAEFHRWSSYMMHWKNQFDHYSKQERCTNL

Assay [6] is described as follows: Metal chelation study by UV spectrophotometer. It is filed as physicochemical. The following applies: for chelation of Fe^3+ (in words): UV spectra 200 to 600 nm. The method in brief:
(§1)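 UV spectra from 200 to 600 nm at 37 °C. Test compound and metal salt (FeCl3, CuCl2, ZnSO4·H2O or AlCl3·6H2O) are combined at 100 μM each and incubated at 37 °C for 30 min. Compound-alone spectra use water in place of metal. Read-outs are % change in absorbance, (+) for decrease and (−) for increase, plus band shift.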

The nature of assay [7]: Metal chelation study by UV spectrophotometer. It is filed as physicochemical. The following applies: for chelation of Al^3+ (in words): UV spectra 200 to 600 nm. An outline of the steps: as §1

Several values for one entry are separate records, joined by “and”; a condition that tells them apart may be missing. Identical values can stand only once.

In general, IC50 refers to the point on the concentration scale where inhibition reaches its midpoint. Low readings indicate greater potency, high ones weaker potency. In general, inhibition refers to how much of the control response was suppressed.

For the molecule `Cc1ncc(COCc2cn(Cc3cc(F)cc(F)c3)nn2)c(CO)c1O` [Compound 5i, 5-(((1-(3,5-Difluorobenzyl)-1H-1,2,3-triazol-4-yl)methoxy)methyl)-4-(hydroxymethyl)-2-methylpyridin-3-ol], the “mole fraction from Job's plot” value in assay [1] came to 0.5. Moreover, in assay [2], the “ORAC index ± SEM” value was 1.21 ± 0.28 Trolox equivalents and 1.2138 Trolox equivalents. Also, in assay [3], the “affinity towards Fe^3+ in the metal pool (in words)” value is listed as “showed affinity towards Fe^3+ in the metal pool”. The “chelation of Ca^2+, Mg^2+, Na^+ and K^+ (in words)” value in assay [4] is recorded as “did not chelate these metal ions at all”. In assay [5], the IC50 came to 1560 µM, the inhibition at 156 µM worked out at 15%, the inhibition at 312 µM is 26.6% and the inhibition at 625 µM came to 35.4%. In addition, in assay [5], the inhibition at 1250 µM worked out at 43%, the inhibition at 2500 µM was determined as 61.4%, the inhibition at 5000 µM stood at 66.8% and the inhibition at 10000 µM amounted to 77.9%. In addition, the “chelation of Fe^3+ (in words)” value in assay [6] is “chelated”. In assay [6] (band at 292 nm), the “bathochromic shift with Fe^3+” value is “about 3 nm”. Further, the “chelation of Al^3+ (in words)” value in assay [7] is “chelated”. The “increase in absorbance with Al^3+” value in assay [7] (at 292 nm) is recorded as 104%. Besides, in assay [7] (band at 292 nm), the “bathochromic shift with Al^3+” value came out at 4 nm.
In the case of `Cc1ncc(COCc2cn(Cc3ccccc3C(F)(F)F)nn2)c(CO)c1O` [Compound 5q, 4-(Hydroxymethyl)-2-methyl-5-(((1-(2-(trifluoromethyl)benzyl)-1H-1,2,3-triazol-4-yl)methoxy)methyl)pyridin-3-ol], in assay [2], the “ORAC index ± SEM” value came to 0.7168 Trolox equivalents. Further, in assay [5], the midpoint of inhibition, the IC50, lay at 1130 µM; the inhibition at 156 µM was determined as 22.5%; the inhibition at 312 µM was 26.9%; the inhibition at 625 µM was 39.1%. Moreover, in assay [5], the inhibition at 1250 µM turned out to be 53.8%, the inhibition at 2500 µM was found to be 64.1%, the inhibition at 5000 µM is 73.4% and the inhibition at 10000 µM came to 81.9%. Moreover, the “chelation of Fe^3+ (in words)” value in assay [6] was “chelated”. Besides, the “chelation of Al^3+ (in words)” value in assay [7] is “chelated”.

The values are drawn from PMC9055346 (RSC Advances, 2020).
